According to ChEMBL document CHEMBL1909522, “Inhibitory effect on NO production of phenolic compounds from Myristica fragrans” (Bioorg Med Chem Lett, 2011):
The source made the active and inactive calls. No cut-off for these calls is given here.

Assays:
RAW264.7 [1] = assay: Cytotoxicity against mouse RAW264.7 cells assessed as cell viability at 50 uM after 24 hrs by MTT assay; format: cell-based; conditions: raw264.7, 24 h
How it was run: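 Cells remaining after the Griess step, with or without LPS (1 µg/mL) and compound at 50 µM for 24 h, assessed by MTT colorimetric assay for viability.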

RAW264.7 [2] = assay: Antiinflammatory activity in mouse RAW264.7 cells assessed as inhibition of LPS-induced NO production after 24 hrs by Griess reagent method; format: functional, cell-based; conditions: RAW264.7, 24 h
How it was run: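 RAW264.7 cells (1 × 10^5 per well) stimulated with 1 µg/mL LPS for 24 h with or without test compounds (0.5–25 µM). Nitrite in culture supernatant measured by Griess reaction as NO marker. IC50 relative to vehicle control; average of three repeated experiments.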

RAW264.7 [3] = assay: Antiinflammatory activity in mouse RAW264.7 cells assessed as inhibition of LPS-stimulated alpha-tubulin expression at 0.1 to 10 uM after 18 hrs by immunoblot analysis; format: functional, cell-based
RAW264.7 [4] = assay: Antiinflammatory activity in mouse RAW264.7 cells assessed as inhibition of LPS-stimulated iNOS expression after 18 hrs by immunoblot analysis; format: functional, cell-based
How it was run: (§1)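 RAW264.7 cells pretreated 30 min with compound (0, 1, 3, 10 µM), then stimulated with LPS 1 µg/mL for 18 h. Lysates in Tris-HCl pH 7.5/NP-40 buffer with protease/phosphatase inhibitors; 50 µg protein per lane on SDS-PAGE, PVDF transfer, antibody probing, ECL detection. Densitometry normalized to α-tubulin; mean ± S.D.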

RAW264.7 [5] = assay: Antiinflammatory activity in mouse RAW264.7 cells assessed as inhibition of LPS-stimulated COX2 expression after 18 hrs by immunoblot analysis; format: functional, cell-based; how it was run: as §1

Structure (SMILES) | IC50 (RAW264.7 [2]) [µM] | Activity (RAW264.7 [1]) | inhibition (RAW264.7 [3]) | inhibition (RAW264.7 [4]) | inhibition (RAW264.7 [5])
Oc1ccc([C@@H](O)CCc2ccc3c(c2)OCO3)c(O)c1 | > 50 | Non-toxic |  |  | 
COc1cc(CC[C@H](O)c2ccc(O)cc2O)ccc1O | > 50 | Non-toxic |  |  | 
CC1=C(O)C(=O)C=C2C1=CC=C1[C@@]2(C)CC[C@@]2(C)[C@@H]3C[C@](C)(C(=O)O)CC[C@]3(C)CC[C@]12C [CELASTROL] | 1 |  |  |  | 
O=C(CCCCCCCCc1ccc(O)c(O)c1)c1c(O)cccc1O [MALABARICONE C] | 2.3 | Non-toxic | inactive | Dose-dependent effect | Dose-dependent effect

More lines, main results first:

IC50 (RAW264.7 [2]) [µM] | Structure (SMILES) | Activity (RAW264.7 [1]) | inhibition (RAW264.7 [3]) | inhibition (RAW264.7 [4]) | inhibition (RAW264.7 [5])
25 | C/C=C/c1ccc(O[C@H](C)[C@@H](O)c2ccc(O)c(OC)c2)c(OC)c1 | Non-toxic |  |  | 
24.5 | C=CCc1cc(OC)c(O[C@H](C)[C@@H](OC(C)=O)c2ccc(OC)c(OC)c2)c(OC)c1 |  |  |  | 
32.5 | COc1cc(C[C@@H](C)[C@H](C)c2cc(O)c(O)c(OC)c2)ccc1O | Non-toxic |  |  | 
> 50 | C=CCc1cc(OC)c(O[C@H](C)[C@@H](O)c2ccc(OC)c(OC)c2)c(OC)c1 | Non-toxic |  |  | 
